Compound activity from PubChem BioAssay.
Hits are enriched below; roughly 4.8% of the tested compounds scored in any of these assays.
ALR H2O2 inh: inhibitors of human ALR sulfhydryl oxidase, primary screen, biochemical, H2O2 detection, HRP-luminol luminescence, single point. purified ALR, DTT oxidation. 290,000 compounds, 3.8% hits. inhibition, % (concentration not given with the values). AID 485317, 2010;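 active = mean replicate inhibition above about 79%, with every replicate also reaching it, limit read from the data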
Target sequence (P55789 whole entry, looked up): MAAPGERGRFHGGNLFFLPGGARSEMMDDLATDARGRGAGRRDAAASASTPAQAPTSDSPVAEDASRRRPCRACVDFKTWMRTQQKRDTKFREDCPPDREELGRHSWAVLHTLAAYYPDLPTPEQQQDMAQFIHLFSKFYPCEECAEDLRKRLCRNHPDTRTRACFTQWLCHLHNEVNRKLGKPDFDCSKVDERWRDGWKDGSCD
UCH37 DUB inh: inhibitors of human UCH37 deubiquitinase, primary screen, biochemical, Ub-AMC cleavage, fluorescence | purified proteasome/UCH37 | inhibition, % (no concentration beside the values) | 330,000 compounds, 0.33% hits | AID 588478, 2011;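 active = mean inhibition over replicate wells above about 20%, limit read from the data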;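 note: 0% = compound-free wells with enzyme and 100% = wells lacking proteasome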
Target sequence (Q9Y5K5 whole entry, looked up): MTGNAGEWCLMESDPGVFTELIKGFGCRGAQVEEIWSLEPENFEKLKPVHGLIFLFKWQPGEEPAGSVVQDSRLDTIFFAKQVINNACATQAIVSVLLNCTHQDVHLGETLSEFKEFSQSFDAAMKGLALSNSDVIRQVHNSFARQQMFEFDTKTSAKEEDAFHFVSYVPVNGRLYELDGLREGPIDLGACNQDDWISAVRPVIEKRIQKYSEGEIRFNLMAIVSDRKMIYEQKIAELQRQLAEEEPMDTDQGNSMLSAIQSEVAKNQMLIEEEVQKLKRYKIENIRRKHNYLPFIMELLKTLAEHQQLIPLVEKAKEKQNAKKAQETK
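Material: human UCH37 enzyme supplied as purified proteasome complex / Amount: 0.15 nM proteasome as dispensed / Buffer or medium: pH 7.4 Tris-HCl (50 mM) with ovalbumin, ATP-MgCl2, DTT / Times: preincubation 30 min, reaction 25 min, room temperature / Technique: AMC fluorescence from Ub-AMC cleavage, excitation 355 nm, emission 460 nm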
Calb FLC: C. albicans growth inhibition with fluconazole, primary screen, CaCi-2 strain, Alamar Blue fluorescence; C. albicans CaCi-2 (fluconazole-resistant clinical isolate) + fluconazole, 48 h; growth inhibition, % (concentration not given with the values); 300,000 compounds, 0.57% hits; AID 1979, 2009;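 active = growth inhibition above about 58% in most replicates, limit read from the data, passing the limit was not always enough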;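 note: all wells also contain fluconazole at 8 µg/ml as a sub-toxic cotreatment; 0% = median of DMSO wells and 100% = median of geldanamycin control wells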
NALP3 yeast inh: NALP3 inflammasome inhibitors in reconstituted yeast, primary screen, luminescence, uHTS | 330,000 compounds, 0.39% hits | Yeast reconstituted NLRP3/ASC/caspase-1, beta-gal luminescence, 24 h | AID 2825, 2010 | inhibition, % at 10 µM;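 active = inhibition of 50% or more; inactive = inhibition below 50%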;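 note: plate controls were induced DMSO wells for no effect and uninduced yeast grown without galactose for full effect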
NALP1 yeast inh: NALP1 inflammasome inhibitors in reconstituted yeast, colorimetric, S. cerevisiae, triplicate retest; S. cerevisiae NALP1/ASC/caspase-1 growth, X-gal OD620, 72 h; inhibition, % at 10 µM; 280,000 compounds, 0.61% hits; in the data active = inhibition mostly above about 24%, no sharp cut-off; inactive = mostly below about 32%
ATG4B inhibitor: ATG4B protease inhibitors, primary screen, biochemical, fluorescence, uHTS. Cysteine protease ATG4B (Homo sapiens), Q9Y4P1. ATG4B cleavage of LC3-PLA2, NBD-HPC fluorescence, 1 h. inhibition, % at 8.33 µM. 340,000 compounds, 0.51% hits. AID 504462, 2011; in the data active = inhibition above about 40%
An asterisk follows results filed as active.

For C(/C=C/c1ccccc1)=NNc1nncc(-c2ccccc2)n1 the results were UCH37 DUB inh 10.
COc1ccc(C)cc1N=Nc1ccc(O)c2ncccc12 was read as UCH37 DUB inh 7, Calb FLC 109*, NALP1 yeast inh 19 and ATG4B inhibitor 8.
COc1ccc(NC(=O)CSc2nc(O)cc(=O)n2-c2ccccc2)cc1 was read as ALR H2O2 inh 99*, UCH37 DUB inh 1, Calb FLC 5, NALP3 yeast inh 6, NALP1 yeast inh 5 and ATG4B inhibitor -1.
Screening COc1ccc2oc(C)c(C(=O)NN)c2c1 returned ALR H2O2 inh 85*, UCH37 DUB inh 5, Calb FLC 23, NALP3 yeast inh 9, NALP1 yeast inh -15 and ATG4B inhibitor -12.
Screening Cc1cc(=O)oc2cc(OCC(=O)NN=Cc3cc([N+](=O)[O-])ccc3O)ccc12 returned UCH37 DUB inh 8.
`Cc1ccc(SCCC(=O)NN=Cc2ccccc2O)cc1` gave UCH37 DUB inh -6.
`Cc1ccc(Cn2nc(C)c(C=NNC(=O)c3cccnc3)c2C)cc1` gave UCH37 DUB inh 4.
`CC1CCCCC1=NNc1ccc(S(N)(=O)=O)cc1[N+](=O)[O-]` (stereo not given) gave UCH37 DUB inh 5.
Screening CCn1c(SCC(=O)Nc2ccc(OC)c(OC)c2)nnc1-c1ccco1 returned ALR H2O2 inh -9, UCH37 DUB inh 2, Calb FLC 0, NALP3 yeast inh 27, NALP1 yeast inh -3 and ATG4B inhibitor 1.
C=CCn1c(SCC(N)=O)nnc1-c1cc(Br)ccc1O was read as ALR H2O2 inh 97*, UCH37 DUB inh 1, Calb FLC -4, NALP3 yeast inh 18, NALP1 yeast inh 7 and ATG4B inhibitor -4.
Screening COc1ccc(CC(=O)Nc2ccccc2N2CCCC2)cc1OC returned ALR H2O2 inh 98*, UCH37 DUB inh -2, Calb FLC 2, NALP3 yeast inh 8, NALP1 yeast inh 0 and ATG4B inhibitor 0.
Screening N#CNC(=Nc1cccc(C(F)(F)F)c1)SCc1ccc(C(=O)O)cc1 returned ALR H2O2 inh 99*, UCH37 DUB inh 1, Calb FLC -5, NALP3 yeast inh -3, NALP1 yeast inh -2 and ATG4B inhibitor -1.
`CCCCCCCC(=O)NN=Cc1ccncc1` gave UCH37 DUB inh 4.
`Cc1ccc(-c2nn(-c3ccccc3)cc2C=NO)cc1` gave UCH37 DUB inh 3.
For COC(=O)C1=C(C)NC(=O)NC1c1ccc(OC(=O)c2ccco2)cc1 (stereo not given) the results were ALR H2O2 inh 2, UCH37 DUB inh 1, Calb FLC -8, NALP3 yeast inh 0, NALP1 yeast inh 18* and ATG4B inhibitor -4.
`O=C(O)c1ccccc1C=Nn1c(C2CCCCC2)n[nH]c1=S` gave UCH37 DUB inh 3.
CCOC(=O)C1CCN(S(=O)(=O)c2cccc(-c3cn4cccc(C)c4n3)c2)CC1 was read as ALR H2O2 inh -6, UCH37 DUB inh -2, NALP3 yeast inh -5, NALP1 yeast inh 7 and ATG4B inhibitor -15.
N#Cc1ccccc1C=NNc1nc(-c2ccccc2)c2cc(Br)ccc2n1 was read as UCH37 DUB inh 0.
`O=C1c2ccccc2C(Nc2ccc3c(c2)OCCO3)N1Cc1ccccc1` (stereo not given) gave ALR H2O2 inh 98*, UCH37 DUB inh -2, Calb FLC 9, NALP3 yeast inh 7, NALP1 yeast inh 9 and ATG4B inhibitor 5.
`O=C(Cn1cc(C(F)(F)F)ccc1=O)NN=Cc1ccc(Cl)cc1` gave UCH37 DUB inh 2.
Screening O=C(CSCc1ccccc1Cl)N1CCN(c2ccccn2)CC1 returned ALR H2O2 inh 99*, UCH37 DUB inh 0, Calb FLC 8, NALP3 yeast inh -5, NALP1 yeast inh 5 and ATG4B inhibitor 6.
Screening COc1cccc2[nH]c(C(=O)NCC3CCCO3)cc12 (stereo not given) returned ALR H2O2 inh -30, UCH37 DUB inh -33, Calb FLC -9, NALP3 yeast inh 3, NALP1 yeast inh 2 and ATG4B inhibitor 12.
For CCOc1cc(C=NNc2cc(C)nc(-n3nc(C)cc3C)n2)ccc1O the results were UCH37 DUB inh 3.
For COc1ccc(OC)c(NC(=O)CCN2CCN(Cc3ccccc3)CC2)c1 the results were ALR H2O2 inh -52, UCH37 DUB inh 3, Calb FLC -29, NALP3 yeast inh 15, NALP1 yeast inh 11 and ATG4B inhibitor -2.
For CCC(=O)Nc1ccc2c(c1)nc1n2CCSC1 the results were ALR H2O2 inh 99*, UCH37 DUB inh -1, Calb FLC 0, NALP3 yeast inh 13, NALP1 yeast inh 5 and ATG4B inhibitor 2.
For CCCOC(=O)C(=O)NNc1ccccc1 the results were ALR H2O2 inh 100*, UCH37 DUB inh 3, Calb FLC -3, NALP3 yeast inh 5, NALP1 yeast inh 18 and ATG4B inhibitor 1.
For COc1cc(/C=N/NC(=O)c2cc(C3CC3)[nH]n2)ccc1O the results were ALR H2O2 inh 99*, Calb FLC 4, NALP3 yeast inh -14 and ATG4B inhibitor 1.
Screening O=C(O)CSc1nnc(-c2ccc(Cl)cc2)n1-c1ccccc1 returned ALR H2O2 inh 86*, Calb FLC 32, NALP3 yeast inh 13 and NALP1 yeast inh 11.
Screening O=C(COc1ccc2c(c1)CCC2)NCc1cccc(Cl)c1 returned UCH37 DUB inh 4, Calb FLC 72*, NALP3 yeast inh 17, NALP1 yeast inh 42 and ATG4B inhibitor 21.
`Nc1nc2nccc(-c3ccc(Cl)cc3)n2n1` gave ALR H2O2 inh 2, UCH37 DUB inh inactive, NALP3 yeast inh 34, NALP1 yeast inh 36* and ATG4B inhibitor 1.
Screening O=[N+]([O-])c1cc(Cl)c2cccnc2c1O returned ALR H2O2 inh -3, UCH37 DUB inh 16, Calb FLC 102*, NALP3 yeast inh 1, NALP1 yeast inh 2 and ATG4B inhibitor -7.
Cc1ccc(-n2ncc3c(NNC(=O)c4ccco4)ncnc32)c(C)c1 was read as UCH37 DUB inh 2, Calb FLC 3, NALP3 yeast inh -1, NALP1 yeast inh -14 and ATG4B inhibitor 6.
